# Bioassay records as filed in PubChem.
# The list is not random: actives were taken first. Their share in the collection is about 3.3%.
# Arr AP2 block – inhibitors of beta-arrestin/AP2 binding, primary screen, biochemical, GPCR trafficking, flow cytometry | beta-arrestin 1 C-terminal peptide binding to AP2 beta2-adaptin appendage (human) | FITC-arrestin peptide / GST-AP2 beads; AP2 beta2 appendage carries R879A mutation | inhibition, % at 10 µM | hit rate 0.31% among 340,000 | AID 504490, 2011;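 active = inhibition above a set limit, near 3 SD of compounds lacking own fluorescence, cut at about 54% in these data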;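 note: plate controls were DMSO wells for no effect and 5 µM unlabelled arrestin peptide for full effect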
#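 System: GST-AP2 R879A bound to glutathione beads, E. coli-expressed. Also added: 50 nM FITC-arrestin peptide. Schedule: compound with beads 12 min RT, then probe 1 h RT. Signal: bead flow cytometry, FITC channel. Read-out basis: percent response.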
# ATG4B inh – ATG4B protease inhibitors, primary screen, biochemical, fluorescence, uHTS. Cysteine protease ATG4B (Homo sapiens), Q9Y4P1. hit rate 0.51% among 340,000. inhibition, % at 8.33 µM. ATG4B cleavage of LC3-PLA2, NBD-HPC fluorescence, 1 h; in the data active = inhibition above about 40%
# Myeloid diff 2 – induction of myeloid progenitor differentiation, primary screen, cell-based, flow cytometry, MLPCN library; calls only at 10 µM; AID 624256, 2012; hit rate 1% among 360,000; ER-HoxA9 myeloid progenitors, lysozyme-GFP differentiation;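 active = normalized GFP-positive differentiation at or above the plate's own cutoff, the solvent-only control mean plus 3 SD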;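 note: cells exposed to compound for four days before flow analysis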
# Exocytosis inh – LAMP-1 surface exposure blockers, TALL-104 cells – cell-based, flow cytometry, MLPCN library, primary screen; TALL-104 LAMP-1 surface exposure; cells stimulated with thapsigargin and PMA; inhibition, % at 10 µM; hit rate 0.66% among 360,000; AID 651702, 2012;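 active = inhibition above about 55%, limit read from the data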
# NRP1-CendR mod – modulators of CendR peptide binding to NRP-1, primary screen, biochemical, fluorescence polarization, uHTS | hit rate 0.85% among 360,000 | Neuropilin-1 (Homo sapiens), O14786 | inhibition, % at 25 µM | FAM-RPARPAR peptide binding to NRP-1;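 active = inhibition or corrected inhibition above about 18%, plus a signal ratio from 0.5 to 1.5, limit read from the data, passing the limit was not always enough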
# Target sequence (O14786 whole entry, looked up): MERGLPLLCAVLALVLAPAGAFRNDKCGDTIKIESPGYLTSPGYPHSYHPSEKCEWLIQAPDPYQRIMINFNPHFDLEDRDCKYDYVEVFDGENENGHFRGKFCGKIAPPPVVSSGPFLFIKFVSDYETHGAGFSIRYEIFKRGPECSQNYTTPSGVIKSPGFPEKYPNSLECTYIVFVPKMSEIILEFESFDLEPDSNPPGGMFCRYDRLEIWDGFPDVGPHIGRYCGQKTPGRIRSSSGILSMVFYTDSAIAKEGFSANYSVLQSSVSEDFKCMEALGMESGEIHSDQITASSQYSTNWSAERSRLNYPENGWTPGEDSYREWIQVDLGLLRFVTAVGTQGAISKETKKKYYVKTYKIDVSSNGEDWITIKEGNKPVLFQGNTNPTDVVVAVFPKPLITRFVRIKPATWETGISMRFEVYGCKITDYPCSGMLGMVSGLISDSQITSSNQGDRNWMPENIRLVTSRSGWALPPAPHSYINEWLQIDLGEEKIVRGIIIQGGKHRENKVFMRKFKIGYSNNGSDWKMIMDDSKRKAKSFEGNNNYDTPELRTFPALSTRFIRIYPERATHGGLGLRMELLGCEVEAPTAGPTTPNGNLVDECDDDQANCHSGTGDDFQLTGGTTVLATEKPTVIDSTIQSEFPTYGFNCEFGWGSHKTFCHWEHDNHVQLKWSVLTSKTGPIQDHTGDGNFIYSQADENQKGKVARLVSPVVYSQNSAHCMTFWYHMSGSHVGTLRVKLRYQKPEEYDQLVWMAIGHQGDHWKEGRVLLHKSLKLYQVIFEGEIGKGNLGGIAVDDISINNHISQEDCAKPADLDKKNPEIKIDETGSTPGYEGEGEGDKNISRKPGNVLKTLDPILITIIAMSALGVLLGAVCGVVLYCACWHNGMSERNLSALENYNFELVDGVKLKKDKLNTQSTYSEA
# ABCB6 inh 2 – ABCB6 transporter inhibitors, primary screen, K562-ABCB6 cells, flow cytometry, MLPCN library. AID 602162, 2011. fluorescence ratio to DMSO, % at 10 µM. K562-ABCB6 porphyrin accumulation, 1 h; hits give low values. hit rate 0.19% among 360,000. ATP-binding cassette sub-family B member 6 (Homo sapiens), Q9NP58;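 active = fluorescence ratio to DMSO below 75%, the collection mean minus 3 SD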;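 note: signal is porphyrin accumulated inside mitochondria; 100% equals median channel fluorescence of DMSO control wells; lower ratio means ABCB6 inhibition with less porphyrin fluorescence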
# Arr-AP2 CP1 – inhibitors of arrestin peptide binding to AP2, confirmation, biochemical, cherry pick 1, flow cytometry beads; inhibition, % at 10 µM; AID 504908, 2011; hit rate 2% among 1,300; shares compounds with Arr AP2 block; GST-AP2 beads, FITC arrestin peptide binding; GST-fused beta2-adaptin appendage, R879A mutant;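 active = inhibition above a set limit, roughly 3 SD of non-fluorescent compound noise, cut at about 38% in these data; inactive = inhibition at or below that limit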;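 note: loss of bead fluorescence from 50 nM FITC arrestin peptide bound to appendage; 0% = negative control wells and 100% = excess unlabelled arrestin peptide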
# GST GSH counter – GST-fluorescein capture on glutathione beads, confirmation, artefact control for arrestin-AP2 inhibitor project, biochemical, cherry pick 1, flow cytometry. shares compounds with Arr AP2 block. GST-fluorescein binding to GSH beads, fluorescence, counter-screen. inhibition, % at 10 µM. hit rate 2% among 1,300;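 active = inhibition above 50%, about 3 SD of the inhibition seen with non-fluorescent compounds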;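 note: fluorescein maleimide labelled GST captured on 4 micron glutathione beads; higher means more loss of bead fluorescence from quenching or blocked binding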
# ABCB6 inh CP1 – ABCB6 transporter inhibitors, confirmation, K562-ABCB6 cells, flow cytometry, cherry pick 1; shares compounds with ABCB6 inh 2; K562-ABCB6 porphyrin accumulation, 1 h; hits give low values; ratio response (% of DMSO), % at 10 µM; 700 tested, under 10 active; AID 602430, 2012;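 active = repeat-averaged ratio response below 75% of DMSO, the collection mean minus 3 SD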;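 note: median porphyrin fluorescence at 575 nm with 488 nm excitation from mitochondria; lower ratio means less porphyrin signal so ABCB6 inhibition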
# Myeloid diff – inducers of myeloid progenitor differentiation, confirmation, cell-based, GFP/Mac1 flow cytometry, cherry pick 01 | ER-HoxA9 myeloid progenitors, GFP/Mac1 double-positive flow | shares compounds with Myeloid diff 2 | AID 651706, 2012 | hit rate 2% among 2,300 | calls only;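 active = share of green or green-and-red cells above 9 and 9% in run 1 or 4 and 3% in run 2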
# GFP autofluor – compound fluorescence in myeloid differentiation counter-screen; shares compounds with Myeloid diff 2; ER-HoxA9 myeloid progenitors, no estrogen, GFP autofluorescence flow cytometry; vehicle wells 0%, positive control 100%; fluorescence response, % (test concentration not listed); hit rate 7.4% among 2,300; AID 651707;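 active = over 5% cells positive for green fluorescent reporter, or over 2% positive for both it and APC stain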;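 note: range taken on the double positive population between DMSO and positive control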
# Exocytosis CP01 – inhibitors of lytic granule exocytosis, confirmation, TALL-104 cells, flow cytometry, Cherry Pick01; hit rate 11% among 1,500; shares compounds with Exocytosis inh; LAMP-1 externalization; stimulated with PMA plus thapsigargin; inhibition, % at 10 µM; AID 651954, 2012; in the data active = inhibition above about 60%;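 note: 0% = stimulated vehicle wells and 100% = unstimulated wells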
# The depositor's hits bear a star; i = inactive; u = inconclusive; x = no result given; + = active, no number.
SMILES,Arr AP2 block,ATG4B inh,Myeloid diff 2,Exocytosis inh,NRP1-CendR mod,ABCB6 inh 2,Arr-AP2 CP1,GST GSH counter,others
COc1ccc(CCN2C(=O)CS/C2=N\NC(=O)c2ccc(C(C)(C)C)cc2)cc1OC,62*,-6,i,1,3,98,5,-1,Myeloid diff=i;GFP autofluor=0
CCOC(=O)c1ccc(NC(=O)C2CCN(C(=O)c3ccc(OC)c(OC)c3)CC2)cc1,-2,7,i,-1,13,87,x,x,Myeloid diff=i;GFP autofluor=0
COc1ccc(C(=O)NC(=S)Nc2ccc(S(=O)(=O)Nc3cc(OC)nc(OC)n3)cc2)cc1,56*,-4,+,6,-1,97,-2,-3,Myeloid diff=i;GFP autofluor=0
COc1ccc(C)cc1NC(=O)Nc1cnccn1,-9,-8,i,-2,2,100,2,0,
COc1ccccc1NCCC(=O)OCC(=O)Nc1ccccc1F,-20,-3,i,-1,6,99,x,x,
N#Cc1ccc(CSc2ccccn2)c(Cl)c1,63*,2,i,81*,2,97,-6,-7,Exocytosis CP01=-4
COc1ccc(CN(C)C(c2ccccc2)c2nnnn2-c2ccccc2C)c(OC)c1C (centres undefined),13,-1,i,1,-3,96,x,x,
CNC(=O)c1cc(Nc2nnc(-c3ccc(C)c(S(N)(=O)=O)c3)c3ccccc23)ccc1OC,3,-16,i,4,-2,74*,x,x,ABCB6 inh CP1=101
CCn1c(=O)n(CC)c2cc(N3CCCC3)c(NC(=O)c3ccc(OC)c(Br)c3)cc21,33,-14,u,7,-4,97,3,3,
Cn1ncc([N+](=O)[O-])c1C(=O)N/N=C/c1cccc([N+](=O)[O-])c1,-1,2,i,0,9,98,x,x,
O=C(c1ccco1)N(Cc1cc2ccccc2[nH]c1=O)C1CCCCC1,79*,-10,i,2,0,98,17,-9,
Cc1cc(C)cc(CC(=O)N2CCC2(C)C(=O)NS(=O)(=O)c2cccc(OC(F)F)c2)c1 (centres undefined),x,x,i,2,-12,95,x,x,ABCB6 inh CP1=99
COc1ccccc1/C=C/CN1CCOCC1,5,-9,i,0,7,101,x,x,
Cc1ccccc1CN1CCN(C(=O)c2ccc(S(=O)(=O)NCc3ccco3)cc2)CC1,9,-2,i,4,-2,96,2,-1,
CCCCNC(=O)N1c2ccccc2CC1C (centres undefined),57*,-1,i,-2,4,103,13,-9,
CCOc1ccccc1NC(=O)Nc1cnccn1,103*,-8,i,-2,2,86,1,16,
CCSc1nnc(NC(=O)C2C3CCC(C3)C2C(=O)O)s1 (centres undefined),60*,2,i,2,2,94,3,-14,
COc1ccccc1C(=O)Nc1ccnn1C1CCN(C(=O)c2ccoc2)CC1,-6,4,i,-3,3,74*,x,x,ABCB6 inh CP1=98
CN(C(=O)COC(=O)C1CSC2(C)CCC(=O)N12)c1ccccc1 (centres undefined),22,-3,i,0,2,97,9,2,
CCN1/C(=C/C=C/C=C/C=C/c2sc3ccccc3[n+]2CC)Sc2ccccc21,55*,37,i,-50,-49,421,26,8,Myeloid diff=i;GFP autofluor=43*
CCn1c(=O)n(CC)c2cc(N3CCCC3)c(NC(=O)c3cc(Cl)ccc3OC)cc21,54*,-9,u,35,8,99,-1,3,
CCOC(=O)N1CCN(C(=O)CCSCCc2ccncc2)CC1,57*,-2,i,-5,-1,114,-5,-6,
Cc1ccc(S(=O)(=O)Cc2ccc(C(=O)N3CCC(C(N)=O)CC3)o2)cc1,2,1,i,-2,0,55*,x,x,ABCB6 inh CP1=98
O=C(Nc1ccccc1O)c1ccc(NS(=O)(=O)c2cccc3cccnc23)cc1,18,-1,i,-1,-36,105,x,x,Myeloid diff=i;GFP autofluor=0
CC(C)(C(=O)N1CCC1(C)C(=O)NS(=O)(=O)c1cccc(Cl)c1)c1ccccc1 (centres undefined),x,x,i,5,-10,98,x,x,ABCB6 inh CP1=101
O=C(COC(=O)/C=C/c1cccc(C(F)(F)F)c1)Nc1cccc2ccccc12,91*,-3,i,0,-3,99,-11,-2,
Cc1cc(C)c(NC(=O)CC(=O)c2ccccc2)c(Cl)c1,-12,0,i,1,-1,85,11,-5,
Cn1c(N)c(C(=O)COC(=O)c2ccc(Br)o2)c(=O)n(C)c1=O,13,-1,i,-4,7,100,1,0,
O=C(Oc1ccc(/C=N/n2cnnc2)cc1)c1cccc([N+](=O)[O-])c1,41,4,i,-1,5,73*,x,x,ABCB6 inh CP1=99
